High-throughput results as filed in PubChem.
Only some compounds are listed: those with a hit (about 2.2% of all), similar ones and a draw of the others.
NR2E3 ag-1 = activates human NR2E3 receptor; Q9Y5X4; CHO-S Gal4-NCOR/VP16-NR2E3 two-hybrid, luciferase; inhibition of corepressor binding, % at 3.98 µM; actives 0.35% (n = 360,000);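 active = inhibition above the mean of all tested compounds plus 3 SD, cut at about 70% in these data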;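 also: 0% = DMSO with NR2E3 transfected cells and 100% = cells lacking NR2E3 construct; higher means lower luciferase signal from less NR2E3 corepressor binding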
Target sequence (Q9Y5X4 whole entry, looked up, the tested form may be a part): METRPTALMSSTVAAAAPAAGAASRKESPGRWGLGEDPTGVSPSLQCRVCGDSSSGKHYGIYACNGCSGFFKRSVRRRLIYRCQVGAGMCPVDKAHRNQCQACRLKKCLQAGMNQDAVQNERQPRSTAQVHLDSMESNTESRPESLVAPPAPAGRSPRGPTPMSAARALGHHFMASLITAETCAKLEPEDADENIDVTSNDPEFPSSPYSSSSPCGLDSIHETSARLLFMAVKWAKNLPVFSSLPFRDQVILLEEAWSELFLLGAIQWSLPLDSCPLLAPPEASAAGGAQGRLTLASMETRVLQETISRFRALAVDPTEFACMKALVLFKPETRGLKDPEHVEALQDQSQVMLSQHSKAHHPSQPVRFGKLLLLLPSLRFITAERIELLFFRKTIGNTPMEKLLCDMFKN
FGF22 binding = shifts melting point of recombinant human FGF22. recombinant FGF22 thermal shift, SYPRO orange fluorescence; percent of sucrose octasulfate shift, DMSO zero. actives 1.5% (n = 340,000). activity (Tm shift, normalised), % at 9.99 µM. Q9HCT0;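 active = mean Tm shift, scaled 0 neutral to 100 positive control, at about 1.3% or above, every replicate too, limit read from the data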
Target sequence (Q9HCT0 whole entry, looked up): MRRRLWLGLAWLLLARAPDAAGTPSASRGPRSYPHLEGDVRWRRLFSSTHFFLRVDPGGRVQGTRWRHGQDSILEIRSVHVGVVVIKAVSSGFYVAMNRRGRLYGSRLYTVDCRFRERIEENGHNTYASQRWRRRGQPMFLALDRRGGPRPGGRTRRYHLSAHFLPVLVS
NR2E3 ag-2 = NR2E3 (human) agonism. inhibition of corepressor binding, % at 4.78 µM. actives 0.12% (n = 320,000). GST-NR2E3/biotin-RetCOR TR-FRET, 1536-well;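 active = percent inhibition above the cutoff of mean plus 3 SD of all tested compounds, set per screening campaign, cut at about 20% in these data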;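 also: 0% = DMSO wells and 100% = biotin wells as full block of FRET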
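Test system – NR2E3–RetCOR corepressor complex · Quantity – NR2E3 fusion 1.35 nM · Buffer or medium – Tris pH 7.5 · Incubation – Compound–protein incubation for 5 h at 4 °C · Technique – TR-FRET, Eu(K)-anti-GST donor, streptavidin-D2 acceptor, ex 340, em 617/671 nm · Evaluation – percent inhibition of 671/617 nm emission ratio versus biotin and DMSO controls · Plate – 1536-well format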
miR-122 sensor = miR-122 inhibition in Huh7 cells | activation (reporter increase), % at 12.5 µM | Huh7 miR-122 Renilla luciferase sensor, 48 h; neutral wells = 0, positive control = 100 | actives 0.3% (n = 340,000);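 active = mean replicate activation score at least 90 and every replicate individually at or above 90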;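 also: higher luciferase means less miR-122 activity so hits act as miR-122 inhibitors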
697 NFkB inh = lowers PMA/ionomycin-induced NF-kB signal in 697 B cells; 697 B-cell NF-kB luciferase reporter, 16 h; inhibition, % at 4 µM; actives 0.33% (n = 330,000); in the data active = inhibition above about 35%
Jurkat NFkB inh = lowers PMA/ionomycin-induced NF-kB signal in Jurkat cells; inhibition, % at 4 µM; actives 0.53% (n = 330,000); PMA/ionomycin-induced NF-kB luciferase reporter, luminescence; in the data active = inhibition above about 50%
An asterisk follows results filed as active; . = no result shown; [ ] = dose if it differs, or a comment.

SMILES	NR2E3 ag-1	FGF22 binding	NR2E3 ag-2	miR-122 sensor	697 NFkB inh	Jurkat NFkB inh
O=C(c1ccccc1)N1CC[C@H]2[C@H](CO)Nc3ccc(-c4ccccc4F)cc3[C@H]21	.	-0.5	.	0.2[16.7 µM]	.	.
CCCN(C)C[C@@H]1Oc2cc(C#Cc3ccccc3F)ccc2S(=O)(=O)N([C@@H](C)CO)C[C@@H]1C	.	-0.2	.	2.4[16.7 µM]	.	.
COc1ccc(C)cc1NS(=O)(=O)c1ccc2c(c1)CCN2C(C)=O	5.2	-0.5	1.1	91.9*	2.9	-5.3
Cn1cccc1C(=O)C(=O)Nc1ccccc1C(F)(F)F	-40.1	43.2*	5.4	-1.7	-22.8	-34.5
O=c1[nH][nH]c2cc(=O)n(-c3cccc(C(F)(F)F)c3)nc12	-21.0	0.2	0.2	.	-0.7	-2.0
COc1ccc(Cn2nnnc2C(c2cc3cc(C)ccc3[nH]c2=O)N2CCN(C)CC2)cc1 (configuration not stated)	15.8	43.5*	3.2	.	0.3	7.0
COc1cc(OC)cc(N(C(=O)c2ccco2)C(C(=O)NC2CCCC2)c2ccc(N3CCOCC3)cc2)c1 (configuration not stated)	-8.7	-0.2	3.0	-4.1	3.8	-5.9
Cc1noc(C)c1NC(=O)Nc1ccc2c(c1)C(=O)N([C@H](C)CO)C[C@@H](C)[C@H](CN(C)Cc1ccncc1)OCCCC[C@H](C)O2	.	0.0	.	-5.2[16.7 µM]	.	.
Cc1nn(-c2ccccc2)c(C)c1/C=C1\C(=O)N(C)C(=S)N1C	-1.7	43.3*	-0.6	3.0	1.4	5.6
Cc1ccsc1/C=N\NC(=O)CC(=O)NCc1ccccc1	17.2	43.4*	-1.4	.	-0.3	-0.2
CN1c2ccccc2Oc2nnc(N3CCN(Cc4ccccc4)CC3)cc21	-41.1	43.4*	-5.3	-5.4	-23.8	-28.1
C[C@H](CO)N1C[C@H](C)[C@H](CN(C)S(=O)(=O)c2cccs2)OCCCC[C@H](C)Oc2ccc(NC(=O)CCC(F)(F)F)cc2C1=O	.	-0.3	.	-6.7[16.7 µM]	.	.
CO[C@@H]1CN(C)C(=O)c2cc(NS(=O)(=O)c3ccc(Cl)cc3)ccc2OC[C@H](C)NC[C@H]1C	.	-0.1	.	3.9[16.7 µM]	.	.
Cc1c(C(=O)C(=O)NCc2cccs2)c2ccccc2n1C	-36.9	43.0*	2.5	.	18.2	-8.8
COc1cc(S(=O)(=O)N2CCOCC2)ccc1NC(=O)CSc1n[nH]c(=O)[nH]c1=O	-4.9	0.3	0.1	144.1*	12.9	6.0
C[C@H]1CN([C@@H](C)CO)C(=O)c2cc(NC(=O)Nc3ccc4c(c3)OCO4)ccc2O[C@H]1CN(C)C(=O)Nc1ccccc1	.	-0.3	.	-0.7[16.7 µM]	.	.
Cc1noc(C)c1NC(=O)Nc1ccc2c(c1)C(=O)N([C@@H](C)CO)C[C@@H](C)[C@@H](CN(C)Cc1ccncc1)O2	.	0.0	.	-3.3[16.7 µM]	.	.
CCN1C(=O)[C@@H]2[C@@H](c3ccc(-c4ccc(OC)cc4)cc3)N3CCC[C@@]3(C(=O)OC)[C@@H]2C1=O	-16.4	43.9*	-4.6	-2.1	-35.4	-23.5
COc1cc2nc(NC(=O)c3ccccc3)[nH]c(=O)c2cc1OC	-1.4	.	2.6	-1.6	3.5	-15.4
C[C@@H]1CN([C@@H](C)CO)S(=O)(=O)c2ccc(-c3cccnc3)cc2O[C@@H]1CN(C)C(=O)c1cccc(F)c1	.	-0.1	.	4.7[16.7 µM]	.	.
Cc1ccccc1-c1ccc2c(c1)O[C@H](CN(C)Cc1ccc(C(=O)O)cc1)[C@H](C)CN([C@@H](C)CO)S2(=O)=O	.	-0.5	.	-1.5[16.7 µM]	.	.
C[C@@H]1CN([C@@H](C)CO)C(=O)Cc2cc(NC(=O)Nc3ccc(F)cc3)ccc2O[C@@H]1CN(C)Cc1ccc(C(=O)Nc2ccccc2N)cc1	.	.	.	-4.8[16.7 µM]	.	.
O=C(CN1CCOCC1)NCC[C@@H]1CC[C@@H](NC(=O)Nc2ccc(Cl)cc2)[C@@H](CO)O1	.	0.0	.	.	.	.
c1ccc(CNc2nc(NCc3cccs3)nc3ccsc23)cc1	26.4	0.1	.	5.4	.	.
COc1ccc2c(c1OC)C(=O)N(c1ccc(O)cc1)C2=O	3.7	43.2*	-2.0	.	9.5	3.2
SMILES	NR2E3 ag-1	FGF22 binding	NR2E3 ag-2	miR-122 sensor	697 NFkB inh	Jurkat NFkB inh
C[C@H]1CN([C@@H](C)CO)C(=O)c2cc(N(C)C)ccc2O[C@H]1CN(C)Cc1ccc(C(=O)Nc2ccccc2N)cc1	.	.	.	119.5*[16.7 µM]	.	.
Cc1cc(C)nc(N2CCCC(C(=O)Nc3ccc4c(c3)OCO4)C2)n1 (configuration not stated)	-16.5	.	-2.1	5.7	21.3	-2.1
CC(C)c1csc(CN2CCC(C(=O)Nc3cccc(-c4ccco4)c3)CC2)n1	-38.7	44.4*	.	.	.	.
N#CCCN(C(=O)CN1c2cccc3cccc(c23)S1(=O)=O)c1ccccc1	13.3	43.4*	.	0.7	1.8	6.2
CN1CCN(C(=O)C[C@H]2CC[C@@H]3[C@H](COC[C@@H](O)CN3Cc3cccc(Cl)c3)O2)CC1	.	-0.3	.	0.7[16.7 µM]	.	.
O=C(O)CCC(=O)N1CCCC1	-5.7	42.9*	5.9	.	14.9	7.8
O=C(Cc1cccs1)Nc1cccc([N+](=O)[O-])c1	-5.7	43.4*	3.1	.	4.0	8.1
O=C(CCc1ccccc1)OCC(=O)c1ccc(Br)cc1	2.1	43.3*	-1.0	-3.6	5.7	-3.5
Cc1cc(C)c(NS(=O)(=O)c2ccccc2)c(C)n1	-8.4	43.3*	.	.	.	.
CCOC(=O)c1ccc(CC2SC(N)=NC2=O)cc1 (configuration not stated)	-15.3	-0.1	-0.2	.	-17.8	2.2
O=C(COC(=O)/C=C/c1cccs1)Nc1ccccc1Cl	6.2	43.2*	3.0	.	11.8	-0.6
COc1ccc(/[N+]([O-])=C/c2ccoc2)cc1	-97.0	45.1*	0.8	-3.0	-86.6	-69.7
COc1ccc(S(=O)(=O)Nc2ccc3c(c2)C(=O)N([C@@H](C)CO)C[C@@H](C)[C@H](CN(C)C(=O)Nc2ccc(F)cc2)OCCCC[C@@H](C)O3)cc1	.	18.3*	.	-1.8[16.7 µM]	.	.
O=C(Nc1cccc(Cl)c1)N1C[C@H]2[C@@H](c3ccccc31)[C@H](CO)N2Cc1ccccc1Cl	.	84.2*	.	3.8[16.7 µM]	.	.
CCC(=O)N1C[C@@H](C)[C@H](OC)CN(C)C(=O)c2cc(NC(=O)c3ccccc3)ccc2OC[C@H]1C	.	-0.1	.	-13.4[16.7 µM]	.	.
C[C@@H]1CN([C@H](C)CO)C(=O)c2cc(NC(=O)Nc3ccc(F)cc3)ccc2O[C@@H](C)CCCCO[C@@H]1CN(C)C(=O)c1ccccc1	.	1.4*	.	1.4[16.7 µM]	.	.
C[C@@H]1CN([C@@H](C)CO)C(=O)c2ccccc2-c2ccccc2CO[C@H]1CN(C)C(=O)[C@H]1CCCN1C	.	-0.2	.	.	.	.
CC(=O)Nc1ccc2nc(CN3CCC(CO)(CCc4ccccc4)CC3)ccc2c1	-49.3	-0.1	2.8	162.4*	1.1	19.4
COc1ccccc1-c1cn(CC[C@@H]2CC[C@H](NC(=O)Cc3ccccn3)[C@H](CO)O2)nn1	.	-0.2	.	.	.	.
